This note sets out measurements from PMC3870591 (Human immunology, 2013).

Marks after values point to notes of the source that are not given here. A value given as a limit tells only on which side of the number the result lay.

In one experiment the target is DRB1*11:01 (Homo sapiens, UniProt P01903+P01911, A100R/A169T/A87E/I96F/K41T/L162R/M171V/P40S/Q125H/Q178H/Q39Y/Q99D/R42S/S66Y/T262R/V115G/W38E). Nature of the experiment: REVEAL MHC-peptide binding assay. Particulars: HLA DRB1*11:01; percentage of signal of positive control peptide. A digest of the protocol: (§1)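 Overlapping 15-mer peptides (3-residue offset) spanning brown shrimp tropomyosin (Q3Y8M6) were tested in the REVEAL assay. It detects peptide-stabilised, natively folded MHC class II complexes via a labeled antibody. Scores at 0 and 24 h are expressed as % of signal from an allele-specific known T-cell epitope positive control. An intermediate-affinity control peptide verified assay performance. A score of ≥10% counted as a good binder.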

The target in a further experiment is DRB1*15:01 (Homo sapiens, UniProt P01903+P01911). Nature of the experiment: REVEAL MHC-peptide binding assay. The note with it: HLA DRB1*15:01; percentage of signal of positive control peptide. A digest of the protocol:
as §1

Another experiment addresses DQA1*03:01; DQB1*03:02 (Homo sapiens, UniProt P01909+P01920, A209T/A45G/C70Q/D89A/DUP78-78/E183D/E77G/F237L/G63E/H199R/I129T/K197E/L178F/L74F/L98V/Q57E/Q76R/S185I/S97I/T217I/T49S/V73L/Y58L). Nature of the experiment: REVEAL MHC-peptide binding assay. Particulars: HLA DQB1*03:02; percentage of signal of positive control peptide. A digest of the protocol:
as §1

For the next experiment, the target named is DRB1*13:01 (Homo sapiens, UniProt P01903+P01911, A100E/A169T/K41T/L162R/M171V/P40S/Q125H/Q178H/Q39Y/Q99D/R42S/S66N/T262R/W38E/Y61H). Nature of the experiment: REVEAL MHC-peptide binding assay. Particulars: HLA DRB1*13:01; percentage of signal of positive control peptide. The essentials:
as §1

The next experiment has as its target DQA1*01:01; DQB1*05:01 (Homo sapiens, UniProt P01909+P01920, A157S/A45G/A70V/C70R/D89V/E106S/E118A/E183D/E77G/F83G/G63E/H151Q/H199R/H252R/H253Q/I129T/I235V/I88M/INS77G/K197Q/L107V/L117V/L119Y/L178F/L71W/L74F/L85Q/L91A/L98M/M46L/N214S/P87R/Q116E/Q256R/Q57E/Q76K/R102G/R240Q/R75S/R78G/S102Y/S185I/S41F/S97I/T103A/T109R/T121G/T122I/T172A/T86R/V148I/V68A/V73E/Y34C/Y58G/Y62H). Nature of the experiment: REVEAL MHC-peptide binding assay. The note with it: HLA DQB1*05:01; percentage of signal of positive control peptide. The essentials:
as §1

The target in another experiment is DRB1*04:01 (Homo sapiens, UniProt P01903+P01911, A100K/A169T/F76Y/I96L/K127E/L162R/M171V/N62H/P40V/Q125Y/R42H/S133A/S149N/S66Y/V115G/V209L/W38E). Nature of the experiment: REVEAL MHC-peptide binding assay. The note with it: HLA DRB1*04:01; percentage of signal of positive control peptide. The essentials:
as §1

The target in another experiment is DRB1*03:01 (Homo sapiens, UniProt P01903+P01911, A100K/A102G/A103R/A169T/F55Y/I96L/K41T/L162R/M171V/P40S/Q125H/Q178H/Q39Y/R42S/S66N/T106N/T262R/W38E/Y61H). Nature of the experiment: REVEAL MHC-peptide binding assay. The note with it: HLA DRB1*03:01; percentage of signal of positive control peptide. The essentials: as §1
The next experiment addresses DQA1*05:01; DQB1*02:01 (Homo sapiens, UniProt P01909+P01920, A45G/A70V/D89A/E106A/E77G/E98D/H199R/L107V/N214S/P84L/P87L/T103K/T109R/T172A/T60S/V78E/V99I/Y58L/Y62S/Y69I/Y79F). Nature of the experiment: REVEAL MHC-peptide binding assay. The note with it: HLA DQB1*02:01; percentage of signal of positive control peptide. The essentials: as §1
The target of a further experiment is DRB1*07:01 (Homo sapiens, UniProt P01903+P01911, A100R/A102G/A103Q/D57E/D86V/E43K/F76Y/K127E/L162R/M171V/P40G/Q125H/Q99D/R33Q/R42Y/R54Q/S133A/S66F/T210M/V115G/Y107V/Y59L/Y89S). Nature of the experiment: REVEAL MHC-peptide binding assay. The note with it: HLA DRB1*07:01; percentage of signal of positive control peptide. The essentials:
as §1

The subject of a further experiment is MHC class II alleles. Nature of the experiment: REVEAL MHC-peptide binding assay. More on the design: species or system human. The note with it: % of the positive control; allele not given. A digest of the protocol: as §1
The target of the next experiment is DRB1*09:01 (Homo sapiens, UniProt P01903+P01911, A100R/A103E/D57H/D86V/F55Y/F60I/F76Y/I96F/K127E/L162R/M171V/P40D/Q125H/Q99R/R33Q/R42F/S133A/S66N/T210M/V115G/W38K/Y107V/Y59G/Y89S). Nature of the experiment: REVEAL MHC-peptide binding assay. Particulars: HLA DRB1*09:01; percentage of signal of positive control peptide. A digest of the protocol: as §1
For a further experiment, the target named is DRB1*10:01 (Homo sapiens, UniProt P01903+P01911, A100R/A169T/D57E/F55L/F60V/F69Y/F76Y/I96L/L162R/M171V/P40V/Q260P/Q39E/Q99R/R195Q/R42F/S149N/S66Y/T210M/V115G/V67A/W38E/Y59R/Y61H). Nature of the experiment: REVEAL MHC-peptide binding assay. Particulars: HLA DRB1*10:01; percentage of signal of positive control peptide. The essentials:
as §1

A further experiment concerns CD4 T cells. Nature of the experiment: CFSE CD4 T cell proliferation assay. It counts as cell-based, human.
Experiment [1] relates to Peripheral blood mononuclear cells (PBMC). Nature of the experiment: Tritiated thymidine proliferation assay. The class given is cell-based, human.

As for “1: tropomyosin-derived 15-mer MDAIKKKMQAMKLEK [Peptide 1]”, the Binding score worked out at 18.74% with DRB1*11:01, 14.02% with DRB1*15:01 and 35.20% with DQA1*03:01; DQB1*03:02.

For “2: tropomyosin-derived 15-mer IKKKMQAMKLEKDNA [Peptide 2]”, the figures for the Binding score in the experiment with DRB1*13:01 and with DQA1*01:01; DQB1*05:01 were 26.06% and 13.94%, respectively. In the case of “3: tropomyosin-derived 15-mer KMQAMKLEKDNAMDR [Peptide 3]”, the Binding score with DRB1*04:01 is 23.52%. “4: tropomyosin-derived 15-mer AMKLEKDNAMDRADT [Peptide 4]” gave a Binding score with DRB1*03:01 of 74.69%. On the same count and under the same terms, the figure for “5: tropomyosin-derived 15-mer LEKDNAMDRADTLEQ [Peptide 5]” is 66.31%. With “7: tropomyosin-derived 15-mer MDRADTLEQQNKEAN [Peptide 7]”, the Binding score with DRB1*04:01 is recorded as 22.16%. In the experiment with DQA1*05:01; DQB1*02:01, “8: tropomyosin-derived 15-mer ADTLEQQNKEANNRA [Peptide 8]” came in with a Binding score of 20.74%. On the same count and under the same terms, the figure for “10: tropomyosin-derived 15-mer QNKEANNRAEKSEEE [Peptide 10]” is 25.17%.

Consider “13: tropomyosin-derived 15-mer EKSEEEVHNLQKRMQ [Peptide 13]”, for which the Binding score with DRB1*07:01 is listed as 26.79%. As for “15: tropomyosin-derived 15-mer VHNLQKRMQQLENDL [Peptide 15]”, the Binding score in the experiment with DRB1*11:01 came to 11.01%. On to “18: tropomyosin-derived 15-mer QLENDLDQVQESLLK [Peptide 18]”, for which the “Binding score (relative binding affinity)” value with MHC class II alleles is listed as no more than 10%. Besides, the Binding score with DRB1*04:01 is reported as 9.10 ^a %.

With “21: tropomyosin-derived 15-mer QESLLKANIQLVEKD [Peptide 21]”, in the experiment with DRB1*09:01, the Binding score was 8.32 ^a %. “24: tropomyosin-derived 15-mer QLVEKDKALSNAEGE [Peptide 24]”: the Binding score is given as 20.62% in the experiment with DRB1*04:01 and 45.59% in the experiment with DRB1*03:01. Regarding “29: tropomyosin-derived 15-mer VAALNRRIQLLEEDL [Peptide 29]”, the Binding score with DRB1*11:01 is 22.35%; with DRB1*13:01, 19.31%.

Substance “34: tropomyosin-derived 15-mer ERSEERLNTATTKLA [Peptide 34]” had a Binding score with DQA1*01:01; DQB1*05:01 of 22.67%. Consider “36: tropomyosin-derived 15-mer LNTATTKLAEASQAA [Peptide 36]”, for which the Binding score with DRB1*04:01 stood at 43.87%. Take “43: tropomyosin-derived 15-mer RKVLENRSLSDEERM [Peptide 43]”: the “Binding score (relative binding affinity)” value with MHC class II alleles is given as no more than 10%. The Binding score with DQA1*01:01; DQB1*05:01 is given as 7.11 ^a %. In the experiment with DQA1*01:01; DQB1*05:01, “49: tropomyosin-derived 15-mer ENQLKEARFLAEEAD [Peptide 49]” returned a Binding score of 19.65%. On to “51: tropomyosin-derived 15-mer ARFLAEEADRKYDEV [Peptide 51]”, for which the Binding score in the experiment with DRB1*04:01 amounted to 11.06%; with DRB1*03:01, 15.03%. Turning to “53: tropomyosin-derived 15-mer EADRKYDEVARKLAM [Peptide 53]”, the Binding score in the experiment with DRB1*11:01 was 13.67%. “54: tropomyosin-derived 15-mer RKYDEVARKLAMVEA [Peptide 54]”: the Binding score in the experiment with DQA1*03:01; DQB1*03:02 is 7.98 ^a %.

As to “57: tropomyosin-derived 15-mer LAMVEADLERAEERA [Peptide 57]”, the Binding score with DRB1*03:01 is 19.46%.

In turn, “58: tropomyosin-derived 15-mer VEADLERAEERAETG [Peptide 58]” showed a Binding score with DRB1*10:01 of 39.12%. In the experiment with DRB1*03:01, “63: tropomyosin-derived 15-mer ESKIVELEEELRVVG [Peptide 63]” gave a Binding score of 29.06%. “66: tropomyosin-derived 15-mer ELRVVGNNLKSLEVS [Peptide 66]”: the Binding score was determined as 25.05% in the experiment with DRB1*04:01 and 24.15% with DQA1*05:01; DQB1*02:01. In the case of “74: tropomyosin-derived 15-mer AYKEQIKTLTNKLKA [Peptide 74]”, the Binding score stood at 10.94% in the experiment with DRB1*11:01; 14.73% with DQA1*01:01; DQB1*05:01; 19.28% in the experiment with DQA1*03:01; DQB1*03:02; 41.94% with DRB1*04:01; 74.20% with DRB1*07:01. For “76: tropomyosin-derived 15-mer KTLTNKLKAAEARAE [Peptide 76]”, the figures for the Binding score in the experiment with DRB1*09:01 and in the experiment with DRB1*10:01 were 89.92% and 37.57%, respectively.

For “80: tropomyosin-derived 15-mer RAEFAERSVQKLQKE [Peptide 80]”, in the experiment with MHC class II alleles, the “Binding score (relative binding affinity)” value is listed as no more than 10%. Moreover, the Binding score with DQA1*01:01; DQB1*05:01 is recorded as 9.26 ^a %.

Turning to Tetanus Toxoid, the “CD4 T cell proliferation (CFSE)” value in the experiment with CD4 T cells is on record as “much greater level of CD4 T cell proliferation”. In addition, the “Proliferative T cell response by tritiated-thymidine incorporation” value in experiment [1] is on record as “much higher proliferative responses”.
